Test [1] has as its target T1, Papain (Carica papaya) (UniProt P00784).
T1 sequence (whole entry): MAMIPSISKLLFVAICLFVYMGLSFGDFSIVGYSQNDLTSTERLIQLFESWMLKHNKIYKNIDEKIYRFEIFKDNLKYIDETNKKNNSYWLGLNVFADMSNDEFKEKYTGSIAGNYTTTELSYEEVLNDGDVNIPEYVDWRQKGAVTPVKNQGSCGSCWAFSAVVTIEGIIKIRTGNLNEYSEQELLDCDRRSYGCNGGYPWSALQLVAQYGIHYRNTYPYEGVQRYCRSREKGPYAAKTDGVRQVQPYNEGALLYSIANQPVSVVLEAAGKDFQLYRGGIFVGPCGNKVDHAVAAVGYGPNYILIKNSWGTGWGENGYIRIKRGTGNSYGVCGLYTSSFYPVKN
Put plainly: Second-order rate constants for the inactivation of papain (vascular plant enzyme); no inhibition.

Test [2] deals with Cathepsin B (Bos taurus) (UniProt P07688). Put plainly: Evaluated for second-order rate constants for the inactivation of mammalian lysosomal cathepsin B.
Test [3] concerns the target Procathepsin L (Homo sapiens) (UniProt P07711). The experiment in a line: Evaluated for second-order rate constants for the inactivation of mammalian lysosomal cathepsin L.
For test [4], the target named is T1, Papain (Carica papaya). Put plainly: Second-order rate constants for the inactivation of papain (vacuolar plant enzyme). The method in brief: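 Papain with L-BAPA (405 nm) in 50 mM phosphate pH 6.5, 5 mM EDTA, 5 mM cysteine, or with Z-Phe-Arg-AMC in phosphate pH 6.5 with DTT, EDTA, Brij 35; 25 °C. kobs at 3–7 inhibitor concentrations, continuous or dilution assay; k2nd = ki/Ki, or from linear kobs vs [I] when unsaturated; substrate-corrected (Km 2.5 mM L-BAPA, 0.09 mM Z-Phe-Arg-AMC).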

The target in test [5] is T1, Papain (Carica papaya). The experiment in a line: Second-order rate constants for the inactivation of papain at pH 4 (vascular plant enzyme). The method in brief: (§1)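 Papain (0.5 mg mL-1) with 1.4–1.5 mM L-BAPA, read at 405 nm, 25 °C. Buffers: 50 mM citrate for pH 4–6, phosphate for pH 6–8, borate for pH 8–9. kobs came from continuous or dilution assays at 3–7 inhibitor concentrations. k_i/K_i came from a hyperbolic or linear fit, corrected to zero substrate (Km 2.5 mM).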

In test [6] the target is T2, Pro-cathepsin H (Homo sapiens, UniProt P09668).
T2 sequence (P09668 whole entry): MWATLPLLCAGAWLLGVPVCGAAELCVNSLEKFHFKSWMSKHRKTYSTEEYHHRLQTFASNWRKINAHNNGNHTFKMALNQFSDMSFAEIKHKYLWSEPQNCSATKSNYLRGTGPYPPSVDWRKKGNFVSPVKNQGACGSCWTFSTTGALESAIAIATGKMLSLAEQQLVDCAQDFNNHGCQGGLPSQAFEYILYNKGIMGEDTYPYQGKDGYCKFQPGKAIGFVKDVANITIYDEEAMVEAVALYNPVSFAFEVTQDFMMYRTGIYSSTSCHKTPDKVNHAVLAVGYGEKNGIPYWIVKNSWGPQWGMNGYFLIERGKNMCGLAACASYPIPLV
Put plainly: Inhibition constant for the non time dependent inhibition of cathepsin H.

For test [7], the target named is T3, Calpain-2 catalytic subunit (Sus scrofa, UniProt P43367).
T3 sequence (P43367 whole entry): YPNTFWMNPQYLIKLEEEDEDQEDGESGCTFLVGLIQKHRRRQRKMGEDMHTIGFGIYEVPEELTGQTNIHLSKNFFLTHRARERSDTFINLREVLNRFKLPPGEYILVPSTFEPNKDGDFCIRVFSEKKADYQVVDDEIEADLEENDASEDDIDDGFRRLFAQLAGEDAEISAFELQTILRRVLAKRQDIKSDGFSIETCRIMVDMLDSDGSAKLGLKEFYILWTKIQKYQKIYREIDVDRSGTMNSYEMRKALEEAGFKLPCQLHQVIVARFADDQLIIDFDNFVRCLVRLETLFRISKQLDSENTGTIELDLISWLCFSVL
The experiment in a line: Inhibition constant for the non time dependent inhibition of Calpain 2. The method in brief:
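Calpain I or II with Suc-Leu-Tyr-AMC in 50 mM Tris pH 7.5, 5 mM CaCl2, 2.5 mM EDTA, 2.5 mM DTT. Enzyme preincubated in buffer 30 min, assayed at 25 °C, fluorescence 460 nm (excitation 380 nm). Ki from Dixon plots, corrected to zero substrate with Km 0.4 mM (calpain I) or 0.22 mM (calpain II).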

Test [8] has as its target T1, Papain (Carica papaya). The experiment in a line: Second-order rate constants for the inactivation of papain at pH 8(vascular plant enzyme). The method in brief: as §1
In test [9] the target is T1, Papain (Carica papaya). Put plainly: Second-order rate constants for the inactivation of papain at pH 6.5(vascular plant enzyme). The gist of the method:
as §1

The record followed here is ChEMBL document CHEMBL1132578, “New peptidic cysteine protease inhibitors derived from the electrophilic alpha-amino acid aziridine-2,3-dicarboxylic acid” (J Med Chem, 1999).

Calls of active or inactive are those of the source. The calls are words filed in the database; no cut-off is given here.

Sequence of Procathepsin L (Homo sapiens) (P07711 114-333 limits assumed): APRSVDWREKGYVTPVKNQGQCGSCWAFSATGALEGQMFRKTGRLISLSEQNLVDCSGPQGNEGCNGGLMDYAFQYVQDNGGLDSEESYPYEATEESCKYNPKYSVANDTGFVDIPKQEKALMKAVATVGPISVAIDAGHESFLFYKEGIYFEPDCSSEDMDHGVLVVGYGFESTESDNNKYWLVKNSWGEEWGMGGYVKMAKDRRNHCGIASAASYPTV

With `CC[C@H](C)C(NC(=O)[C@@H]1N[C@H]1C(=O)NCC(C)C)C(=O)N1CCCC1C(=O)O` (single isomer, unassigned), the ki/Ki result in test [1] is “inactive”. Besides, the ki/Ki turned out to be 13 M⁻¹ s⁻¹ in test [2] and 50 M⁻¹ s⁻¹ in [3].

As to `CCOC(=O)C1C(C(=O)OCC)N1C(=O)[C@H](CC(C)C)NC(=O)OCC1c2ccccc2-c2ccccc21` (some centres undefined), the figures for the ki/Ki in [4] and in [3] were 1.08 M⁻¹ s⁻¹ and 1.65 M⁻¹ s⁻¹, respectively.

`CC(C)CCNC(=O)[C@H](CC(C)C)NC(=O)[C@H]1N[C@@H]1C(=O)O`: the ki/Ki in test [4] stood at 0.167 M⁻¹ s⁻¹.

Take `CCOC(=O)C1NC1C(=O)N[C@H](CC(C)C)C(=O)NCCC(C)C` (some centres undefined): in [4], the ki/Ki was found to be 55 M⁻¹ s⁻¹.

As for `CC(C)CCNC(=O)C(CC(C)C)NC(=O)[C@@H]1N[C@H]1C(=O)O` (single isomer, unassigned), the ki/Ki in test [4] amounted to 0.167 M⁻¹ s⁻¹.

Consider `CCOC(=O)C1C(C(=O)OCc2ccccc2)N1C(=O)CNC(=O)[C@H](CC(C)C)NC(=O)OC(C)(C)C` (some centres undefined), for which the ki/Ki in test [4] worked out at 2.48 M⁻¹ s⁻¹; in test [2], 4 M⁻¹ s⁻¹; in test [3] it was 53.9 M⁻¹ s⁻¹.

As for `CCOC(=O)C1C(C(=O)OCc2ccccc2)N1C(=O)[C@H](C)NC(=O)[C@H](Cc1ccccc1)NC(=O)OC(C)(C)C` (some centres undefined), the figures for the ki/Ki in test [4], in test [2] and in [3] were 20.5 M⁻¹ s⁻¹, 7.38 M⁻¹ s⁻¹ and 4.68 M⁻¹ s⁻¹, respectively.

Regarding `CCOC(=O)C1C(C(=O)OCc2ccccc2)N1C(=O)[C@H](Cc1ccccc1)NC(=O)OC(C)(C)C` (some centres undefined), the ki/Ki in test [4] was 1.27 M⁻¹ s⁻¹.

With `CCOC(=O)C1NC1C(=O)OCC` (centres undefined), the ki/Ki in [5] was found to be 1.02 M⁻¹ s⁻¹.

As for `CCOC(=O)[C@@H]1N[C@H]1C(=O)N[C@@H](CC(C)C)C(=O)O`, the ki/Ki in [4] was 1.05 M⁻¹ s⁻¹.

Molecule `CCOC(=O)C1NC1C(=O)N[C@@H](CC(C)C)C(=O)NCCC(C)C` (some centres undefined) registered a ki/Ki in test [4] of 3 M⁻¹ s⁻¹.

For `CCOC(=O)[C@H]1N[C@@H]1C(=O)N[C@@H](CC(C)C)C(=O)N1CCC[C@H]1C(=O)OCc1ccccc1`, the ki/Ki in test [4] was determined as 3.78 M⁻¹ s⁻¹; in test [2] it was 6.75 M⁻¹ s⁻¹; in test [3], 35.7 M⁻¹ s⁻¹.

Take `CCOC(=O)[C@@H]1[C@@H](C(=O)OCC)N1C(=O)CNC(=O)CNC(=O)OCc1ccccc1`: the ki/Ki is 4.95 M⁻¹ s⁻¹ in [4], 6.48 M⁻¹ s⁻¹ in test [2] and 5.28 M⁻¹ s⁻¹ in test [3].

Regarding `CCOC(=O)C1C(C(=O)O)N1C(=O)[C@H](Cc1ccccc1)NC(=O)OC(C)(C)C` (some centres undefined), the ki/Ki in test [4] turned out to be 8.42 M⁻¹ s⁻¹; in [2] it was 20.5 M⁻¹ s⁻¹; in test [3], 3.13 M⁻¹ s⁻¹.

`CCOC(=O)[C@@H]1[C@@H](C(=O)N[C@@H](CC(C)C)C(=O)OCc2ccccc2)N1C(=O)[C@H](Cc1ccccc1)NC(=O)OC(C)(C)C` gave a Ki in [6] of 93 µM. The ki/Ki in test [4] came out at 2.85 M⁻¹ s⁻¹; in [2], 2.03 M⁻¹ s⁻¹; in test [3], 3.65 M⁻¹ s⁻¹.

For the molecule `CCOC(=O)[C@@H]1[C@@H](C(=O)OCC)N1C(=O)[C@H](C)NC(=O)[C@@H](Cc1ccccc1)NC(=O)OC(C)(C)C`, the ki/Ki in test [4] worked out at 22.8 M⁻¹ s⁻¹; in [2], 7.58 M⁻¹ s⁻¹; in test [3] it was 7.82 M⁻¹ s⁻¹.

Consider `CCOC(=O)[C@H]1[C@H](C(=O)N[C@@H](CC(C)C)C(=O)OCc2ccccc2)N1C(=O)[C@H](Cc1ccccc1)NC(=O)OC(C)(C)C`, for which the Ki in [6] was 137 µM; in [7], 42 µM. In addition, the ki/Ki in [4] was 3.75 M⁻¹ s⁻¹; in [2], 4.28 M⁻¹ s⁻¹; in test [3] it was 5.23 M⁻¹ s⁻¹.

On to `CCOC(=O)[C@@H]1[C@@H](C(=O)N[C@@H](CC(C)C)C(=O)N2CCCC2C(=O)OCc2ccccc2)N1C(=O)[C@H](Cc1ccccc1)NC(=O)OC(C)(C)C` (some centres undefined), for which the results for the ki/Ki in test [4] and in test [2] were 5.35 M⁻¹ s⁻¹ and 7.5 M⁻¹ s⁻¹, respectively.

Turning to `CCOC(=O)[C@@H]1[C@@H](C(=O)OCC)N1C(=O)[C@H](Cc1ccccc1)NC(=O)[C@H](C)NC(=O)OCc1ccccc1`, the ki/Ki in test [4] turned out to be 2.95 M⁻¹ s⁻¹; in test [2], 2.08 M⁻¹ s⁻¹; in test [3], 0.483 M⁻¹ s⁻¹.

For `CCOC(=O)[C@H]1[C@H](C(=O)OCC)N1C(=O)[C@H](Cc1ccccc1)NC(=O)C(C)NC(=O)OCc1ccccc1` (single isomer, unassigned), the ki/Ki in [4] was found to be 0.35 M⁻¹ s⁻¹; in test [2], 0.367 M⁻¹ s⁻¹; in [3] it was 0.55 M⁻¹ s⁻¹.

`CCOC(=O)C1NC1C(=O)N[C@@H](CC(C)C)C(=O)OCc1ccccc1` (some centres undefined) showed a Ki in test [6] of 260 µM. Moreover, the ki/Ki is 13.1 M⁻¹ s⁻¹ in test [5]; 3.57 M⁻¹ s⁻¹ in test [4]; 0.4 M⁻¹ s⁻¹ in test [8]; 0.683 M⁻¹ s⁻¹ in test [2]; 2.8 M⁻¹ s⁻¹ in test [9]; 52.2 M⁻¹ s⁻¹ in test [3].

In the case of `CCOC(=O)[C@H]1[C@H](C(=O)N[C@@H](CC(C)C)C(=O)N2CCCC2C(=O)OCc2ccccc2)N1C(=O)[C@H](Cc1ccccc1)NC(=O)OC(C)(C)C` (some centres undefined), the ki/Ki stood at 12.8 M⁻¹ s⁻¹ in [4], 32.3 M⁻¹ s⁻¹ in test [2] and 98.3 M⁻¹ s⁻¹ in test [3].

In the case of `CCOC(=O)[C@@H]1[C@@H](C(=O)OCC)N1C(=O)[C@H](C)NC(=O)OC(C)(C)C`, the ki/Ki in [4] amounted to 0.717 M⁻¹ s⁻¹.

In the case of `CCOC(=O)[C@@H]1[C@@H](C(=O)OCC)N1C(=O)[C@H](C)NC(=O)[C@H](Cc1ccccc1)NC(=O)CNC(=O)OCc1ccccc1`, the ki/Ki in test [4] stood at 8.72 M⁻¹ s⁻¹; in test [2], 7.02 M⁻¹ s⁻¹; in test [3], 5.25 M⁻¹ s⁻¹.

`CCOC(=O)[C@H]1[C@H](C(=O)OCC)N1C(=O)C(Cc1ccccc1)NC(=O)OC(C)(C)C` (single isomer, unassigned): the values for the ki/Ki in test [4], in test [2] and in test [3] were 0.7 M⁻¹ s⁻¹, 0.3 M⁻¹ s⁻¹ and 0.267 M⁻¹ s⁻¹, respectively.
